Laboratory results as given in paper PMC2605181 (Nature chemical biology, 2008).
“Also recorded” adds a separate entry of the source.

Columns and labels:
ABHD6 = target: T1, ABHD6 (Mus musculus, UniProt Q8R2Y0); experiment: Competitive ABPP; assay type: biochemical; details: for inhibition of ABHD6 by competitive ABPP: mouse brain membrane proteome, 30 min, Fig. 1b
T1 sequence (Q8R2Y0 1-336): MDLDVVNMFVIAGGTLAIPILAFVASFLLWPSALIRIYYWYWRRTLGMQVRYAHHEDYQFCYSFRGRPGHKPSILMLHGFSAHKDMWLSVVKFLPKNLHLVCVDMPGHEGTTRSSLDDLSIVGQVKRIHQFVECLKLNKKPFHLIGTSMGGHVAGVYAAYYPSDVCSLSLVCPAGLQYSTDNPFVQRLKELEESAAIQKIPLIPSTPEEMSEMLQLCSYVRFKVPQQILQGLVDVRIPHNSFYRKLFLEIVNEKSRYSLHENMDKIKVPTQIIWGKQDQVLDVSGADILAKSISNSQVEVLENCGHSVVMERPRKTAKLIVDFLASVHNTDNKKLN
In short: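 Mouse brain membrane proteome at 1 mg ml-1 in PBS, preincubated with test compound (1 nM to 10 μM) for 30 min at 37°C, then FP-rhodamine (2 μM final) for 30 min at room temperature. Quenched in SDS loading buffer and boiled 5 min at 90°C. Run on SDS-PAGE with in-gel fluorescence scanning; DMSO-only proteome served as control.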

MAGL [1] = target: T2, MAGL (Mus musculus, UniProt O35678); experiment: Competitive ABPP; assay type: biochemical; details: for inhibition of MAGL by competitive ABPP: 30 min
T2 sequence (O35678 1-303): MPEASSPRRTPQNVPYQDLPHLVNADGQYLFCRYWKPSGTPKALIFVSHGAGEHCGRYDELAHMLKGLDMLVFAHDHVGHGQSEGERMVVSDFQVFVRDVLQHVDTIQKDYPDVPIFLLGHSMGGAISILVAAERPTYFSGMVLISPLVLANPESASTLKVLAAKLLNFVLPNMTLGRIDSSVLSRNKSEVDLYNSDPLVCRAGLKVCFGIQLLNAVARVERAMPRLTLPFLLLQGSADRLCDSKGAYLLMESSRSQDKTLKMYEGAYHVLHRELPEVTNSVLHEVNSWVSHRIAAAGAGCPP

FAAH [2] = target: T3, FAAH (Mus musculus, UniProt O08914); experiment: Competitive ABPP; assay type: biochemical; details: for inhibition of FAAH by competitive ABPP: mouse brain membrane proteome, 30 min, Fig. 1b
T3 sequence (O08914 1-579): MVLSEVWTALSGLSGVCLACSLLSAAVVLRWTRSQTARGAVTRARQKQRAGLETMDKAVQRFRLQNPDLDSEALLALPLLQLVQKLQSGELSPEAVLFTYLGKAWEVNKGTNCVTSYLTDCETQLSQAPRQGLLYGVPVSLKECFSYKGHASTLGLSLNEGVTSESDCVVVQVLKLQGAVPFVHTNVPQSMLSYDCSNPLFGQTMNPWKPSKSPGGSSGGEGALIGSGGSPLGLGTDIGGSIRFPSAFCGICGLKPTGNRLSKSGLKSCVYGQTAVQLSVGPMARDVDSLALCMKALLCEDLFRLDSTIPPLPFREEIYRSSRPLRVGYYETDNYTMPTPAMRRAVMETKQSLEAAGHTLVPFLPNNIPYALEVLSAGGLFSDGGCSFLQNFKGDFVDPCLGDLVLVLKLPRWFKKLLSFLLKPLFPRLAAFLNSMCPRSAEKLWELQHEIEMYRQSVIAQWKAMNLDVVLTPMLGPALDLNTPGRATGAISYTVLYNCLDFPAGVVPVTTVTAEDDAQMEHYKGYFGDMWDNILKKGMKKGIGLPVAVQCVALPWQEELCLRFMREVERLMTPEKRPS
In short: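 Mouse brain membrane proteome (1 mg ml-1 in PBS) preincubated with test compound (1 nM to 10 μM) for 30 min at 37°C, then FP-rhodamine (2 μM final) for 30 min at room temperature, quenched, SDS-PAGE, in-gel fluorescence; DMSO control. kobs [I]-1: proteome with 0.01-15 μM for 10-40 min at 37°C, aliquots FP-rhodamine-labelled 2 min every 10 min; FAAH band density fit exponentially for pseudo-first-order constants.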

[3] = tested on: brain levels of 2-AG, arachidonic acid, NAEs, MAGs; experiment: Measurement of brain lipids in treated mice; assay type: in vivo, mouse
FAAH [4] = target: T3, FAAH; experiment: FAAH activity of brain membranes from treated mice; assay type: in vivo
In short: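 Male C57Bl/6J mice (6-8 weeks, 20-26 g) dosed i.p. in 4:1 v/v PEG300:Tween80, with vehicle-only controls. Killed by decapitation under isoflurane 0.5-24 h later; brain hemisected and flash frozen, one half used for membrane proteomes. FAAH activity measured by gel competitive ABPP, FP-biotin ABPP-MudPIT and LC-MS oleamide hydrolysis. Means ± SEM, n = 3-5 mice per group.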

mice [5] = experiment: Locomotor activity; assay type: in vivo, mouse
In short: (§1)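 Measured as part of the cannabinoid tetrad test in mice. Test compound was dissolved in 4:1 v/v PEG300:Tween80 by vortexing, sonication and gentle heating, and given i.p. at 4 μl g-1 body weight; vehicle-only group as control. Rimonabant, where used, was given in 18:1:1 v/v/v saline:ethanol:alkamuls-620.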

mice [6] = experiment: Formalin test; assay type: in vivo, mouse
In short: (§2)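 Test compound was given in 4:1 v/v PEG300:Tween80 at 4 μl g-1: i.p. for tail immersion and acetic acid stretching; p.o. in PEG300 for formalin phase 1 (40 mg kg-1). Rimonabant was given in 18:1:1 saline:ethanol:alkamuls-620. Vehicle and rimonabant-pretreated groups were compared; mean ± SEM, n = 6-14 mice per group.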

mice [7] = experiment: Tail immersion test of acute thermal pain sensation; assay type: in vivo, mouse
In short: as §2

mice [8] = experiment: Rectal temperature; assay type: in vivo, mouse
In short: as §1

mice [9] = experiment: Acetic acid writhing; assay type: in vivo, mouse
In short: as §2

[10] = Time course of JZL184 in mouse brain; assay type: in vivo; details: C57Bl/6J
mice [11] = experiment: Catalepsy bar test and overt behaviour; assay type: in vivo, mouse
In short: as §1

MAGL [12] = target: T2, MAGL; experiment: MAGL activity of brain membranes from treated mice; assay type: in vivo; details: 16 mg kg^-1 i.p., 4 h
brain serine hydrolases = experiment: Other brain serine hydrolase activities from treated mice; assay type: in vivo, mouse; details: 16 mg kg^-1, 4 h
In short: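 Male C57Bl/6J mice (6-8 weeks, 20-26 g) given 16 mg kg-1 i.p. in 4:1 v/v PEG300:Tween80 or vehicle alone. At 4 h, killed by decapitation under isoflurane; brain half flash frozen for protein work. Brain membrane proteomes underwent competitive ABPP with the biotinylated FP probe, then MudPIT identification of serine hydrolase activities relative to vehicle. n = 3-5 mice per group.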

CB2 receptors = CB2 receptors (Homo sapiens, UniProt P34972); experiment: CB2 receptor binding assay, CB2 transfected CHO cell membranes; details: JZL184 0.0005-5 µM
Sequence of CB2 receptors (P34972 whole entry): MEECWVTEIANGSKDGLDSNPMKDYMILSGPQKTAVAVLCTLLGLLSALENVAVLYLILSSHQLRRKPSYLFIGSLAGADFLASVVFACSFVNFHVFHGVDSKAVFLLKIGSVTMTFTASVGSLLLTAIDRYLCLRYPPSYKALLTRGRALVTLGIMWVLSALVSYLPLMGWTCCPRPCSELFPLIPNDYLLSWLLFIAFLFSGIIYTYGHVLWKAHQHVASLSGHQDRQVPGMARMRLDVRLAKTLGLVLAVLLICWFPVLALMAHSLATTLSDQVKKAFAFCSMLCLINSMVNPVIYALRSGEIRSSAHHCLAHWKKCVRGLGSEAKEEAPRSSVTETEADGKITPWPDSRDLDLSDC

[13] = tested on: interstitial brain levels of 2-AG and AEA; experiment: In vivo microdialysis, nucleus accumbens, neuronal depolarization; set-up: species or system mouse; details: 10 mg kg^-1 i.p.
In short: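 Male C57Bl/6 mice received test compound at t = -60 min. Dialysate was sampled from nucleus accumbens. Depolarization was by perfusion with high potassium/calcium artificial CSF at t = 0-90 min. […] Mean ± SEM; n = 8 treated, 6 vehicle.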

CB1 receptors = experiment: CB1 receptor binding assay, cerebellar membranes; details: JZL184 0.001-10 µM
[14] = mouse brain membrane proteome, Fig. 1b
[15] = rimonabant 3 mg kg^-1 pre-treatment
[16] = 16 mg kg^-1 i.p., wild-type / CB1+/+ mice
[17] = brain membrane proteome, FP-rhodamine labeling

O=C(Oc1ccc([N+](=O)[O-])cc1)N1CCN(C(c2ccc(F)cc2)c2ccc(F)cc2)CC1 [WWL152]
inhibition of ABHD6 by competitive ABPP (ABHD6): preserve potency | inhibition of MAGL by competitive ABPP (MAGL [1]; [14]): preserve potency | inhibition of FAAH by competitive ABPP (FAAH [2]): greatly reducing activity for FAAH

NC(=O)c1cccc(-c2cccc(OC(=O)NC3CCCCC3)c2)c1 [URB597, reference compound]
brain 2-AG or arachidonic acid levels ([3]; URB597 10 mg kg^-1 i.p.): without altering | brain anandamide and other NAEs ([3]; URB597 10 mg kg^-1 i.p.): significant elevations | brain FAAH activity (FAAH [4]; URB597 10 mg kg^-1 i.p.): completely inhibited

COc1ccc(C(c2ccc(OC)cc2)N2CCN(C(=O)Oc3ccc([N+](=O)[O-])cc3)CC2)cc1 [WWL162]
inhibition of ABHD6 by competitive ABPP (ABHD6): preserve potency | inhibition of MAGL by competitive ABPP (MAGL [1]; [14]): preserve potency | inhibition of FAAH by competitive ABPP (FAAH [2]): greatly reducing activity for FAAH

Cc1c(C(=O)NN2CCCCC2)nn(-c2ccc(Cl)cc2Cl)c1-c1ccc(Cl)cc1 [rimonabant, reference compound]
effect of rimonabant on its own on movement (mice [5]; rimonabant 3 mg kg^-1): significant reductions in movement | blockade of JZL184-induced immobility (mice [5]; [15]): partial blockade | blockade of JZL184 effect in formalin test (mice [6]; [15]): blocked | blockade of JZL184 effect in tail immersion test (mice [7]; [15]): blocked | blockade of hypothermic effect of JZL184 (mice [8]; [15]): completely blocked | blockade of JZL184 effect in acetic acid writhing test (mice [9]; [15]): blocked

COc1ccc(C(O)(c2ccc(OC)cc2)C2CCN(C(=O)Oc3ccc([N+](=O)[O-])cc3)CC2)cc1 [JZL175]
selectivity for MAGL over FAAH and ABHD6 by competitive ABPP (MAGL [1]; [14]): exhibited selectivity for MAGL over both FAAH and ABHD6

CN(Cc1cccc(-c2ccncc2)c1)C(=O)Oc1ccc([N+](=O)[O-])cc1 [WWL98]
inhibition of ABHD6 by competitive ABPP (ABHD6): inhibited | inhibition of MAGL by competitive ABPP (MAGL [1]; [14]): inhibited | inhibition of FAAH by competitive ABPP (FAAH [2]): inhibited

O=C(Oc1ccc([N+](=O)[O-])cc1)N1CCC(C(O)(c2ccc3c(c2)OCO3)c2ccc3c(c2)OCO3)CC1 [JZL184]
elevation of brain 2-AG above control levels ([3]; 16 mg kg^-1 i.p., for at least 8 h): 7-9 fold | elevation of brain 2-AG (summary statement) ([3]; administration to mice): 8 fold | elevation of brain 2-AG levels above baseline ([3]; higher doses (up to 40 mg kg^-1 i.p.), 4 h): 8-10 fold | period for which elevated brain 2-AG levels were maintained ([3]; single dose): at least 8 h | half-life [10]: ~7 h | hypomotility in CB1^-/- mice (mice [5]; 16 mg kg^-1 i.p., CB1^-/- mice): did not produce significant hypomotility, hypothermia, or analgesia | hypomotility (mice [5]; [16]): hypomotility | concentration at which inhibition of ABHD6 is observed by competitive ABPP (ABHD6; 30 min preincubation): 10 µM | catalepsy in the bar test (mice [11]; 16 mg kg^-1 i.p.): did not, however, induce catalepsy; also recorded: did not develop catalepsy | overt posture and appearance (spontaneous limb splaying) (mice [11]; JZL184-treated mice): appeared generally normal | blockade of MAGL activity by competitive ABPP (MAGL [1]; as low as 50 nM JZL184, 30 min preincubation): Near-complete blockade | kobs [I]^-1 for MAGL (MAGL [1]; [17]): 4400 M⁻¹ s⁻¹ | blockade of brain MAGL activity (competitive ABPP, ABPP-MudPIT) (MAGL [12]): near-complete blockade | residual brain 2-AG hydrolysis activity (MAGL [12]): 15 % of control | inhibition of brain FAAH by ABPP-MudPIT (FAAH [4]; 16 mg kg^-1, 4 h): partial inhibition | brain FAAH blockade, maximum at any time point (FAAH [4]; 16 mg kg^-1 i.p., 0.5-24 h): ≤ 70% | antinociception in formalin test, phase 1 (mice [6]; 40 mg kg^-1 p.o.): antinociceptive effects | antinociception in formalin test, phase 2 (mice [6]; 40 mg kg^-1 p.o.): antinociceptive effects | analgesic activity in formalin test (mice [6]; text: 16 mg kg^-1, 2 h): significant analgesic activity | effect on other brain serine hydrolases by ABPP-MudPIT (brain serine hydrolases): none of the other ∼40 brain serine hydrolases profiled by ABPP-MudPIT were significantly affected | interaction with CB2 receptors (radioligand displacement) (CB2 receptors): did not interact | antinociception in tail immersion test (mice [7]; 16 mg kg^-1 i.p., 2 h, wild-type / CB1+/+ mice): significant analgesic activity; also recorded: antinociceptive effects | hypothermia in CB1^-/- mice (mice [8]; 16 mg kg^-1 i.p., CB1^-/- mice): did not produce significant hypomotility, hypothermia, or analgesia | hypothermia (mice [8]; [16]): significant hypothermia | concentration at which inhibition of FAAH is observed by competitive ABPP (FAAH [2]; 30 min preincubation): 10 µM | kobs [I]^-1 for FAAH (FAAH [2]; [17]): 13 M⁻¹ s⁻¹ | baseline interstitial levels of 2-AG (before depolarization) ([13]; 1 h prior to depolarization): did not observe changes | interstitial brain levels of 2-AG following neuronal depolarization ([13]; nucleus accumbens): dramatically elevated | interstitial brain levels of AEA ([13]; nucleus accumbens): did not affect; also recorded: no significant alteration | antinociception in acetic acid writhing test (mice [9]; 16 mg kg^-1, 2 h): significant analgesic activity; also recorded: antinociceptive effects | interaction with CB1 receptors (displacement of 3H-rimonabant) (CB1 receptors): did not interact
